In ChEMBL document CHEMBL3600315, “Molecular modeling based approach, synthesis, and cytotoxic activity of novel benzoin derivatives targeting phosphoinostide 3-kinase (PI3Kα)” (Bioorg Med Chem Lett, 2015):
Calls of active or inactive are those of the source. No cut-off for these calls is given here.

Test system: HCT-116
Test: Induction of apoptosis in human HCT116 cells assessed as increase in caspase-3 activity at 700 uM after 24 hrs by DEVD-pNA substrate-based colorimetric assay relative to control
Type: functional, cell-based
Outline: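 HCT116 cells were incubated with each compound for 24 or 48 h. Caspase-3 enzyme activity was measured relative to untreated control cells. Values are means of two independent experiments, with P < 0.05 taken as significant.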

| SMILES | Activity |
| --- | --- |
| O=C(OC(C(=O)c1ccccc1)c1ccccc1)c1ccc(F)cc1 (stereo unspecified) | Active |
| COc1ccc(C(=O)C(O)c2ccc(OC)cc2)cc1 (stereo unspecified) | Active |
| O=C(OC(C(=O)c1ccccc1)c1ccccc1)c1ccc(Cl)cc1 (stereo unspecified) | Active |
| O=C(OC(C(=O)c1ccccc1)c1ccccc1)c1ccc([N+](=O)[O-])cc1 (stereo unspecified) | Active |
| O=C(OC(C(=O)c1ccccc1)c1ccccc1)c1cccc(F)c1 (stereo unspecified) | Active |
| O=C(OC(C(=O)c1ccccc1)c1ccccc1)c1ccccc1F (stereo unspecified) | Active |
